Laboratory results from ChEMBL document CHEMBL4706680, “Small-Molecule HSP27 Inhibitor Abolishes Androgen Receptors in Glioblastoma” (J Med Chem, 2021).
Calls of active or inactive are those of the source. The rule behind the calls is not given here.

Legend:
[1] = tested on: U-87 MG; assay: Antitumor activity against human U87 cells xenografted in nude mouse assessed as reduction in tumor weight at 20 mg/kg, ip administered thrice weekly for 14 days by vernier caliper method; type: functional, organism-based; settings: U-87MG ATCC, time 14.0 day
Summary of the method: (§1)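 Male NCRNU nude mice, 5–6 weeks, 5 × 10^6 U87 cells in PBS injected subcutaneously into left and right flank (n = 4 mice, 8 tumors per group). Dosing began near 50 mm3: 20 mg/kg in PBS IP or oral, three times weekly for 14 days, vehicle DMSO. Calipers three times weekly, V = 2/3·d1·d2²; tumors weighed after CO2 euthanasia.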

[2] = target: Heat shock protein beta-1 (Homo sapiens) (UniProt P04792); assay: Inhibition of HSP27 in human T98G cells assessed as reduction in wild type AR expression level at 50 to 100 nM in presence of MG132 by Western blot analysis; type: cell-based; settings: dose 50-100 nM
Summary of the method: (§2)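 Cells were treated in six-well plates (with or without MG132 where stated), then lysed in RIPA with protease inhibitors. 50 μg protein was run on 10% SDS-PAGE and transferred to PVDF. Membranes were blocked in 5% milk/TBS-T, probed with AR or AR-V7 antibodies overnight at 4 °C, and detected by chemiluminescence. Densitometry was used; n = 3.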

[3] = target: Heat shock protein beta-1 (Homo sapiens) (UniProt P04792); assay: Inhibition of HSP27 in human U87 cells assessed as reduction in AR expression level at 50 to 100 nM in presence of MG132 by Western blot analysis; type: cell-based; settings: dose 50-100 nM; summary of the method: as §2
[4] = tested on: U-87MG ATCC; assay: Downregulation of NKX3.1 mRNA expression in human U87 cells at 25 nM incubated for 12 hrs by qRT-PCR analysis; type: functional, cell-based
Summary of the method: (§3)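 T98G and U87 cells, 2 × 10^5 per well, adhered overnight and were treated at 25 nM for 12 h. RNA was extracted with RiboZol and DNase I-treated. AR, PSA and NKX3.1 were measured by real-time PCR, normalized to 18S by 2−ΔΔCt, three replicates per cDNA.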

[5] = target: Heat shock protein beta-1 (Homo sapiens) (UniProt P04792); assay: Inhibition of HSP27 in human T98G cells assessed as downregulation of androgen receptor by Western blot analysis; type: cell-based; settings: dose 25-100 nM; summary of the method: as §2
[6] = tested on: Mus musculus; assay: In vivo inhibition of HSP27 in human U87 cells xenografted in NCR nude mouse assessed as reduction in AR expression level in tumors at 20 mg/kg, ip administered thrice weekly for 14 days by Western blot analysis; type: functional, organism-based; settings: time 14.0 day
Summary of the method: (§4)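 Tumors from U87 flank xenografts in male nude mice dosed at 20 mg/kg IP or orally three times weekly for 14 days. The two tumors of each mouse were pooled and homogenized in RIPA with protease inhibitors and PMSF. AR was then measured by western blot; n = 4.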

[7] = target: Heat shock protein beta-1 (Homo sapiens) (UniProt P04792); assay: Inhibition of HSP27 in human T98G cells assessed as reduction in AR expression level at 100 nM incubated for 12 hrs by immunofluorescence analysis; type: cell-based
Summary of the method: (§5)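 T98G cells on coverslips, 24 h after seeding, were treated 12 h with 100 nM, DHT 10 nM, or both. Cells were fixed in 4% paraformaldehyde, permeabilized with 0.1% Triton X-100 and blocked with 1% BSA. They were stained 1 h each with AR and HSP27 primary and fluorescent secondary antibodies, with DAPI for nuclei.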

[8] = tested on: U-87 MG; assay: Antitumor activity against human U87 cells xenografted in nude mouse assessed as reduction in tumor size at 20 mg/kg, po administered thrice weekly for 14 days by vernier caliper method; type: functional, organism-based; settings: U-87MG ATCC, time 14.0 day; summary of the method: as §1
[9] = target: Heat shock protein beta-1 (Homo sapiens) (UniProt P04792); assay: Inhibition of HSP27 (unknown origin) chaperone activity assessed as increase in DTT-induced insulin aggregation at 10 uM incubated for 5 mins in presence of alpha-crystallin followed by addition of DTT and measured for 2 hrs for every 3 mins by microplate reader analysis; settings: time 125.0 min
Summary of the method: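 Insulin aggregation assay in PBS at 10 μM, 0.1% DMSO. Insulin stock 1 mg/mL with or without α-crystallin stock 5 mg/mL was preincubated 5 min at 37 °C. Aggregation was started with DTT (1 M stock). A400 was read every 3 min for 2 h; three independent experiments, each in triplicate.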

[10] = tested on: T98G; assay: Downregulation of PSA mRNA expression in human T98G cells at 25 nM incubated for 12 hrs by qRT-PCR analysis; type: functional, cell-based; summary of the method: as §3
[11] = target: Heat shock protein beta-1 (Homo sapiens) (UniProt P04792); assay: Inhibition of HSP27 in human U87 cells assessed as induction of AR degradation at 25 to 100 nM by Western blot analysis; type: cell-based; settings: dose 25-100 nM; summary of the method: as §2
[12] = target: Heat shock protein beta-1 (Homo sapiens) (UniProt P04792); assay: Inhibition of HSP27 in human U87 cells assessed as reduction in AR expression level at 50 to 100 nM by Western blot analysis; type: cell-based; settings: dose 50-100 nM; summary of the method: as §2
[13] = target: Heat shock protein beta-1 (Homo sapiens) (UniProt P04792); assay: Inhibition of HSP27 in human T98G cells assessed as induction of AR degradation at 25 to 100 nM by Western blot analysis; type: cell-based; settings: dose 25-100 nM; summary of the method: as §2
[14] = target: Heat shock protein beta-1 (Homo sapiens) (UniProt P04792); assay: Inhibition of HSP27 in human T98G cells assessed as AR accumulation in nucleus at 100 nM incubated for 12 hrs in presence of DHT by immunofluorescence analysis; type: cell-based; summary of the method: as §5
[15] = target: Heat shock protein beta-1 (Homo sapiens) (UniProt P04792); assay: Inhibition of HSP27 in human T98G cells assessed as reduction in AR-V7 expression level at 50 to 100 nM in presence of MG132 by Western blot analysis; type: cell-based; settings: dose 50-100 nM; summary of the method: as §2
[16] = Toxicity in NCR nude mouse xenografted with human U87 cells assessed as change in body weight at 20 mg/kg, po administered thrice weekly for 14 days; type: organism-based; settings: in vivo, 336 h, time 14 day
Summary of the method: (§6)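 Male NCRNU nude mice, 5–6 weeks old, were given 5 × 10^6 U87 cells in 100 μL sterile PBS, injected subcutaneously into the left and right flanks. Dosing was 20 mg/kg in PBS, three times weekly for 14 days, with a DMSO vehicle group. Body weight was recorded three times weekly. Results are mean ± SD, n = 4 mice per group.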

[17] = target: Heat shock protein beta-1 (Homo sapiens) (UniProt P04792); assay: Inhibition of HSP27 in human T98G cells assessed as reduction in AR-V7 expression by Western blot analysis; type: cell-based; settings: dose 25-100 nM; summary of the method: as §2
[18] = Toxicity in NCR nude mouse xenografted with human U87 cells assessed as change in body weight at 20 mg/kg, ip administered thrice weekly for 14 days; type: organism-based; settings: in vivo, 336 h, time 14 day; summary of the method: as §6
[19] = Dissociation constant, pKa of the compound; type: physicochemical
[20] = tested on: Mus musculus; assay: In vivo inhibition of HSP27 in human U87 cells xenografted in NCR nude mouse assessed as reduction in AR expression level in tumors at 20 mg/kg, po administered thrice weekly for 14 days by Western blot analysis; type: functional, organism-based; settings: time 14.0 day; summary of the method: as §4
[21] = tested on: U-87 MG; assay: Antiproliferative activity against human U87 cells assessed as reduction in cell viability incubated for 48 hrs by MTT assay; type: functional, cell-based, U-87MG ATCC
Summary of the method: (§7)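 MTT assay; 3000 cells/well in RPMI 1640 or DMEM with 10% FBS, seeded 24 h, then exposed 48 h to a range of concentrations in DMSO (final ≤0.1%); vehicle controls. MTT 1 mg/mL for 2 h at 37 °C, dye dissolved in DMSO, absorbance 570 nm; eight replicates; IC50 by nonlinear regression.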

[22] = tested on: T98G; assay: Antiproliferative activity against human T98G cells overexpressing AR assessed as reduction in cell viability incubated for 48 hrs by MTT assay; type: functional, cell-based; summary of the method: as §7

Heat shock protein beta-1 (Homo sapiens), sequence (P04792 whole entry): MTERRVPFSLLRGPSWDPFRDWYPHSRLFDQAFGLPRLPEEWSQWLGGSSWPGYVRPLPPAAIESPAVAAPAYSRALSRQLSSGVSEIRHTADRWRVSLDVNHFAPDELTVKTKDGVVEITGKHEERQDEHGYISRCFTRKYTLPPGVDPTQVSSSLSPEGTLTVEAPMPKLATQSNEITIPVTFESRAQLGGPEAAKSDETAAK

For `COc1ccc(C(=O)Nc2ccc(NS(C)(=O)=O)c(OCc3cc(OC)ccc3OC)c2)cc1`, which Activity [1] is on record?
Its Activity is “Active”.

And the inhibition [2]?
The inhibition was “inactive”.

And the inhibition [3]?
The inhibition was “inactive”.

What about the inhibition [4] of the same compound?
Its inhibition is “Active”.

What about the inhibition [5] of the same compound?
The inhibition was “Dose-dependent effect”.

And the inhibition [6]?
Its inhibition is “Active”.

What about the inhibition [7] of the same compound?
The inhibition was “Active”.

What about the Activity [8] of the same compound?
The Activity was “Active”.

What about the inhibition [9] of the same compound?
The inhibition was “Active”.

And the inhibition [10]?
The inhibition was “Active”.

What about the inhibition [11] of the same compound?
The inhibition was “Active”.

And the inhibition [12]?
Its inhibition is “Active”.

And the inhibition [13]?
Its inhibition is “Active”.

What about the inhibition [14] of the same compound?
Its inhibition is “inactive”.

What about the inhibition [15] of the same compound?
Its inhibition is “inactive”.

And the Activity [16]?
Its Activity is “Non-Toxic”.

What about the inhibition [17] of the same compound?
Its inhibition is “Dose-dependent effect”.

What about the Activity [18] of the same compound?
Its Activity is “Non-Toxic”.

And the pKa [19]?
Its pKa is 8.65.

And the inhibition [20]?
Its inhibition is “Active”.

And the IC50 [21]?
The IC50 was 4.78 nM.

What about the IC50 [22] of the same compound?
Its IC50 is 2.01 nM.
